The species entered for test [1] is Rattus norvegicus. Description: Vasodilatory activity in pre-contracted Wistar rat aortic rings. Type of test: functional, Aorta. In a few lines: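 Aortic strips, endothelium removed, from male Wistar rats (180-200 g) were held in Krebs-bicarbonate at 37 °C, pH 7.4, gassed with 95% O₂/5% CO₂. After 90 min equilibration they were contracted with 1 μM phenylephrine. Cumulative concentration-response curves were run at plateau, with isometric recording. EC50 is the mean of ≥5 determinations.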

In test [2] the test system is Plasmodium falciparum. In words: Antiplasmodial activity against chloroquine-resistant Plasmodium falciparum W2 assessed as inhibition of parasite LDH activity after 72 hrs by spectrophotometry. Format: functional, organism-based. The settings on record: W2, 72 h. In a few lines: (§1)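 Asynchronous cultures (1-1.5% parasitemia, 1% final haematocrit) in human A+ RBCs were grown in RPMI 1640 with 1% AlbuMax, hypoxanthine, HEPES and glutamine, at 37 °C under 1% O₂/5% CO₂. IC50 is the mean±SD of ≥3 experiments.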

Test [3] is filed under the species Rattus norvegicus. Description: Vasodilatory activity in pre-contracted Wistar rat aortic rings in presence of 1 uM ODQ. Type of test: functional, Aorta. In a few lines: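 Endothelium-denuded aortic strips from male Wistar rats (180-200 g) were kept in Krebs-bicarbonate at 37 °C, pH 7.4. ODQ at 1 μM was added 5 min before contraction with 1 μM phenylephrine. Cumulative relaxation curves were recorded isometrically. EC50 is the mean of ≥5 determinations.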

The test system of test [4] is Plasmodium falciparum. Description: Antiplasmodial activity against chloroquine-sensitive Plasmodium falciparum D10 assessed as inhibition of parasite LDH activity after 72 hrs by spectrophotometry. The settings on record: D10, 72 h. Format: functional, organism-based. In a few lines:
as §1

Test [5] deals with Plasmodium berghei. In words: Antiplasmodial activity against Plasmodium berghei ANKA infected in C57BL/6 mouse assessed as reduction in parasitemia at 1 mg, ip daily for 5 days measured after 72 hrs relative to control. Type of test: functional, organism-based.
In test [6] the test system is Plasmodium berghei. Description: Antiplasmodial activity against Plasmodium berghei ANKA infected in C57BL/6 mouse assessed as reduction in parasitemia at 1.15 mg, ip daily for 5 days measured upto 24 hrs relative to control. Type of test: functional, organism-based. In a few lines:
(§2)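 C57BL/6 mice aged 6-8 weeks were infected ip with 1x10⁶ PbA-GFP parasitized red blood cells. Parasitemia, motor behaviour, rectal temperature and weight were checked from day 5. Treatment began at late-stage CM, defined by neurological signs (ataxia, paralysis, poor righting, seizures, roll-over, coma). Doses were 100 μL ip daily for 5 days: 1.4 mg in 20% DMSO/20% PEG400/60% saline, 1.15 mg in saline.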

In test [7] the test system is Plasmodium berghei. Description: Antiplasmodial activity against Plasmodium berghei ANKA infected in C57BL/6 mouse assessed as mouse survival 1.15 mg, ip daily for 5 days relative to control. Type of test: functional, organism-based. In a few lines: as §2
Test [8] concerns Plasmodium berghei. Description: Antiplasmodial activity against Plasmodium berghei ANKA infected in C57BL/6 mouse assessed as reduction in parasitemia at 1.15 mg, ip daily for 5 days measured after 72 hrs relative to control. Type of test: functional, organism-based. In a few lines:
as §2

The test system of test [9] is Plasmodium berghei. Description: Antiplasmodial activity against Plasmodium berghei ANKA infected in C57BL/6 mouse assessed as mouse survival at 1 mg, ip daily for 5 days relative to control. Type of test: functional.
Test [10] relates to Plasmodium berghei. Description: Antiplasmodial activity against Plasmodium berghei ANKA infected in C57BL/6 mouse assessed as reduction in parasitemia at 1.4 mg, ip daily for 5 days measured after 72 hrs relative to control. Type of test: functional, organism-based. In a few lines: as §2
The subject of test [11] is Plasmodium berghei. In words: Antiplasmodial activity against Plasmodium berghei ANKA infected in C57BL/6 mouse assessed as reduction in parasitemia at 1.4 mg, ip daily for 5 days measured upto 24 hrs relative to control. Type of test: functional. The arrangement: scale not given: the % may be the effect or the level left. In a few lines: as §2
The subject of test [12] is Plasmodium berghei. In words: Antiplasmodial activity against Plasmodium berghei ANKA infected in C57BL/6 mouse assessed as mouse survival at 1.4 mg, ip daily for 5 days relative to control. Format: functional. In a few lines: as §2
Test [13] concerns Plasmodium berghei. In words: Antiplasmodial activity against Plasmodium berghei ANKA infected in C57BL/6 mouse assessed as reduction in parasitemia at 1 mg, ip daily for 5 days measured upto 24 hrs relative to control. Type of test: functional. Details: scale not given: the % may be the effect or the level left.
[14] abbreviates: Rattus norvegicus, Aorta, read-out: EC50.

19 compounds from ChEMBL document CHEMBL1770125, “Amodiaquine analogues containing NO-donor substructures: synthesis and their preliminary evaluation as potential tools in the treatment of cerebral malaria” (Eur J Med Chem, 2011) can be followed below.

Calls of active or inactive are those of the source. The rule behind the calls is not given here.

As usually defined, the EC50 is the concentration needed to bring the measured effect to its halfway point. By IC50 is commonly meant the midpoint of a concentration-inhibition curve.

Turning to `O=[N+]([O-])OCCC1CCN(Cc2cc(Nc3ccnc4cc(Cl)ccc34)ccc2O)CC1`, the concentration for a half-maximal effect (EC50) is 100 nM in test [1] (setting [14]) and more than 30000 nM in test [3] (setting [14]). For the same compound, the results for the IC50 in test [2] and in test [4] were 25 nM and 19 nM, respectively.
With `CCN(CC)Cc1cc(Nc2ccnc3cc(Cl)ccc23)ccc1O.Cl`, the EC50 entry in test [1] and in test [3] was “Not Active” throughout. Besides, the figures for the half-inhibitory concentration (IC50) in test [2] and in test [4] were 16 nM and 12 nM, respectively. Besides, the outcome in [5] was Active.
On to `CCN(CCCCC(CO[N+](=O)[O-])O[N+](=O)[O-])Cc1cc(Nc2ccnc3cc(Cl)ccc23)ccc1O` (stereo not given), for which, in test [6], the result was inactive. In addition, the half-maximal effective concentration (EC50) is 220 nM in test [1] (setting [14]) and more than 30000 nM in test [3] (setting [14]). In addition, the results for the IC50 in test [2] and in test [4] were 21 nM and 38 nM, respectively. The Survival result in test [7] was “inactive”. Moreover, the result in test [5] and in test [8] was Active.
Consider `O=[N+]([O-])OCCCN1CCN(Cc2cc(Nc3ccnc4cc(Cl)ccc34)ccc2O)CC1`, for which the EC50 in test [1] (setting [14]) came out at 79 nM; in test [3] (setting [14]) it was 3600 nM. Further, the values for the IC50 in [2] and in test [4] were 34 nM and 18 nM, respectively.
On the same counts, the results for `O=[N+]([O-])OCCCNCc1cc(Nc2ccnc3cc(Cl)ccc23)ccc1O` are 420 nM, 11000 nM, 62 nM and 27 nM.
On the same counts, the results for `CCN(CCCO[N+](=O)[O-])Cc1cc(Nc2ccnc3cc(Cl)ccc23)ccc1O` are 450 nM, 3300 nM, 31 nM and 27 nM.
For the compound `CCNCCCCCCO[N+](=O)[O-]`, the IC50 in test [2] and in test [4] was more than 5000 nM in each case.
With `CCN(CCOc1no[n+]([O-])c1-c1ccccc1)Cc1cc(Nc2ccnc3cc(Cl)ccc23)ccc1O`, the concentration for a half-maximal effect (EC50) in [1] (setting [14]) is 1200 nM; in test [3] (setting [14]), more than 10000 nM. For the same compound, the IC50 was 24 nM in test [2] and 23 nM in [4].
On to `O=[N+]([O-])OCCC1CCNCC1`, for which the half-inhibitory concentration (IC50) in test [2] and in [4] was more than 5000 nM each time.
`CCNCCCCC(CO[N+](=O)[O-])O[N+](=O)[O-]` (stereo not given): the IC50 in test [2] and in [4] was more than 5000 nM each time.
As to `O=[N+]([O-])OCC1CCNCC1`, the IC50 in [2] and in test [4] was more than 5000 nM each time.
Regarding `CN(C)CCCOc1no[n+]([O-])c1-c1ccccc1`, the EC50 in [1] (setting [14]) stood at 30 nM. The IC50 in [2] is 4940 nM; in [4], more than 5000 nM.
Turning to `CN(C)CCCOc1no[n+]([O-])c1S(=O)(=O)c1ccccc1`, the half-maximal effective concentration (EC50) in test [1] (setting [14]) is 14300 nM; in test [3] (setting [14]), more than 10000 nM. The IC50 in [2] and in test [4] was more than 5000 nM each time.
For the compound `O=[N+]([O-])OCC1CCN(Cc2cc(Nc3ccnc4cc(Cl)ccc34)ccc2O)CC1`, the concentration for a half-maximal effect (EC50) was 100 nM in test [1] (setting [14]) and more than 30000 nM in test [3] (setting [14]). In addition, the concentration for half-maximal inhibition (IC50) in test [2] stood at 28 nM; in test [4], 19 nM.
`O=[N+]([O-])OCCCN1CCNCC1`: the IC50 in test [2] and in [4] was more than 5000 nM throughout.
Turning to `CCN(CCCCCCO[N+](=O)[O-])Cc1cc(Nc2ccnc3cc(Cl)ccc23)ccc1O`, the concentration giving a half-maximal response (EC50) was 450 nM in [1] (setting [14]) and more than 30000 nM in [3] (setting [14]). In addition, the values for the IC50 in test [2] and in test [4] were 28 nM and 31 nM, respectively.
Consider `O=[N+]([O-])OCCN1CCNCC1`, for which the IC50 in test [2] and in [4] was more than 5000 nM in each case.
Turning to `CCN(CCOc1no[n+]([O-])c1S(=O)(=O)c1ccccc1)Cc1cc(Nc2ccnc3cc(Cl)ccc23)ccc1O.Cl.Cl.Cl`, the values for the EC50 in [1] (setting [14]) and in [3] (setting [14]) were 17 nM and 1000 nM, respectively. Also, the Survival is given as 8% in test [9] and 23% in test [12]. The IC50 in test [2] stood at 152 nM; in test [4], 46 nM. Moreover, the outcome in test [10], in test [5] and in [8] was Active. The Activity in [11] amounted to 76%; in test [13], 72%.
As for `O=[N+]([O-])OCCN1CCN(Cc2cc(Nc3ccnc4cc(Cl)ccc34)ccc2O)CC1`, the EC50 in [1] (setting [14]) turned out to be 120 nM; in test [3] (setting [14]) it was 6500 nM. In addition, the IC50 was 138 nM in test [2] and 55 nM in [4].
